In assay [1] the test system is NCI/ADR-RES. As to the kind of experiment: Cytotoxicity against human NCI/ADR-RES cells at 5.2 uM after 48 hrs by MTT assay. The assay is classed as functional, cell-based. In general terms: Tetrazolium assays rely on reduction of a dye to a coloured formazan, in cell work by metabolically active cells.
Assay [2] concerns Staphylococcus aureus. Nature of the assay: Antibacterial activity against methicillin-resistant Staphylococcus aureus after 18 hrs by microdilution broth method. Type of assay: functional. Summed up: (§1)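 Reference strains: S. aureus ATCC 29213, methicillin-resistant S. aureus ATCC 700787, P. aeruginosa ATCC 27853 and C. albicans ATCC 44506. Method as previously described elsewhere.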

In assay [3] the test system is PANC-1. As to the kind of experiment: Cytotoxicity against human PANC1 cells at 5.2 uM after 48 hrs by MTT assay. Type of assay: functional, cell-based.
Assay [4] relates to PANC-1. As to the kind of experiment: Cytotoxicity against human PANC1 cells at 6.4 uM after 48 hrs by MTT assay. The assay is classed as functional, cell-based.
Another assay concerns Candida albicans. As to the kind of experiment: Antifungal activity against Candida albicans after 18 hrs by microdilution broth method. The assay is classed as functional, organism-based. The essentials: as §1
In assay [5] the test system is Staphylococcus aureus. Nature of the assay: Antibacterial activity against Staphylococcus aureus after 18 hrs by microdilution broth method. Type of assay: functional. Summed up: as §1
The target of assay [6] is Induced myeloid leukemia cell differentiation protein Mcl-1 (Homo sapiens, UniProt Q07820). Nature of the assay: Inhibition of MCL1 binding to Bak by FRET assay.
The target in a further assay is Histone deacetylase 1 (Homo sapiens, UniProt Q13547). As to the kind of experiment: Inhibition of human HDAC1 assessed as [3H]acetate release after 90 mins by scintillation counting.
Assay [7] has as its system NCI/ADR-RES. Nature of the assay: Cytotoxicity against human NCI/ADR-RES cells after 48 hrs by MTT assay. The assay is classed as functional, cell-based. Summed up: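 NCI/ADR-RES (formerly MCF-7/ADR) is a multidrug-resistant human ovarian carcinoma line from the NCI-Frederick tumor/cell line repository. It was scored for inhibition of proliferation using a previously described protocol. Each sample was run at least three times to derive the final IC50.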

Another assay relates to Pseudomonas aeruginosa. As to the kind of experiment: Antibacterial activity against Pseudomonas aeruginosa after 18 hrs by microdilution broth method. The assay is classed as functional, organism-based. The essentials: as §1
A general note: Dilution methods test growth across graded concentrations, often in twofold steps.

Assay [8] has as its system DLD-1. As to the kind of experiment: Cytotoxicity against human DLD1 cells at 5.2 uM after 48 hrs by MTT assay. Type of assay: functional, cell-based.
The subject of assay [9] is DLD-1. As to the kind of experiment: Cytotoxicity against human DLD1 cells at 6.4 uM after 48 hrs by MTT assay. Type of assay: functional, cell-based.

≈ marks a conversion by molar mass, not a printed value. Calls of active or inactive are those of the source. No cut-off for these calls is given here.

Sequence of Induced myeloid leukemia cell differentiation protein Mcl-1 (Q07820 whole entry): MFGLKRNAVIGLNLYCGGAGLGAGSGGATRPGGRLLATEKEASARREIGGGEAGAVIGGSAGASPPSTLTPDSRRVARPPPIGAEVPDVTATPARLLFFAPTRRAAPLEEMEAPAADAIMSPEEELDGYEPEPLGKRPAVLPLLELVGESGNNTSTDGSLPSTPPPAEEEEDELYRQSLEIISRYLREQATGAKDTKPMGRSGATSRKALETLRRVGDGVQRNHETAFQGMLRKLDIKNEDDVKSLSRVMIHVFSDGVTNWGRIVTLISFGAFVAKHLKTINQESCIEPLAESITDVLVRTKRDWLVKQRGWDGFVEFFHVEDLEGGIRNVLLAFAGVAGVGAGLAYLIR
Sequence of Histone deacetylase 1 (Q13547 whole entry): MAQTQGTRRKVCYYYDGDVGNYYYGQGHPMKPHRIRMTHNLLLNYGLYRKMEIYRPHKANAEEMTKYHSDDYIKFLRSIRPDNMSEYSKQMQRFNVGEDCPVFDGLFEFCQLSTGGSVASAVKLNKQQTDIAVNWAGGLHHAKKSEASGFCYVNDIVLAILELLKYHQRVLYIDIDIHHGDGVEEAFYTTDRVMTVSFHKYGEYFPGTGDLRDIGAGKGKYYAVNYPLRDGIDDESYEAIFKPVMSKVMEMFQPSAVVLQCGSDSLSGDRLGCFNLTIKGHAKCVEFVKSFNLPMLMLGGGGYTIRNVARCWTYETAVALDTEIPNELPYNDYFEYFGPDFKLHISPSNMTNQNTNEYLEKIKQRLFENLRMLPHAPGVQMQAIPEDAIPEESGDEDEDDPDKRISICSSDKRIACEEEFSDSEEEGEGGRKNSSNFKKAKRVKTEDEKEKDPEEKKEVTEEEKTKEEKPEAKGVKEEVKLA

With `O=C(O)c1cc(O)c2c(c1)C(=O)c1cc(O)c(Br)c(O)c1C2=O`, the outcome in the assay with NCI/ADR-RES [1], in the assay on Staphylococcus aureus [2], with PANC-1 [3], in the assay with PANC-1 [4], with Candida albicans and in the assay on Staphylococcus aureus [5] was inactive. The outcome (in assay [6]; at Histone deacetylase 1; in the assay with NCI/ADR-RES [7]; in the assay with Pseudomonas aeruginosa; in the assay with DLD-1 [8]; in the assay with DLD-1 [9]) was inactive.
For `O=C(O)c1cc(O)c2c(c1)C(=O)c1cc(O)cc(O)c1C2=O`, the outcome with NCI/ADR-RES [1], in the assay with Staphylococcus aureus [2], with PANC-1 [3], in the assay with PANC-1 [4], in the assay with Candida albicans and with Staphylococcus aureus [5] was inactive. Also, the outcome (in assay [6]; at Histone deacetylase 1; in the assay with NCI/ADR-RES [7]; in the assay with Pseudomonas aeruginosa; in the assay on DLD-1 [8]; with DLD-1 [9]) was inactive.
As to `CCC[C@@H](O)Cc1c(Br)c(O)c2c(=O)c3c(O)c(Br)c(O)c4c5c(O)c(Br)c(O)c6c(=O)c7c(O)c(Br)c(C[C@H](O)CCC)c8c1c2c(c34)c(c65)c78` [GYMNOCHROME F], the result in the assay on NCI/ADR-RES [1], with PANC-1 [3], in the assay with Candida albicans, in the assay on Pseudomonas aeruginosa and in the assay on DLD-1 [8] was inactive. In addition, the MIC against Staphylococcus aureus [2] and with Staphylococcus aureus [5] was 12.5 µg/mL (≈ 13 µM) each time. In addition, the IC50 (commonly the concentration that inhibits the measured activity by half) in assay [6] was 3.3 µM.
In the case of `CCC[C@@H](O)Cc1c(Br)c(O)c2c(=O)c3c(O)cc(O)c4c5c(O)cc(O)c6c(=O)c7c(O)c(Br)c(C[C@H](C)O)c8c1c2c(c34)c(c65)c78` [GYMNOCHROME E], the MIC with Staphylococcus aureus [2] and against Staphylococcus aureus [5] was 25 µg/mL (≈ 32.1 µM) throughout. Further, the outcome with PANC-1 [4], with Candida albicans, in the assay with Pseudomonas aeruginosa and with DLD-1 [9] was inactive. Further, the IC50 stood at 10.9 µM at Histone deacetylase 1 and 3.5 µM in the assay with NCI/ADR-RES [7].

For the origin of these results see ChEMBL document CHEMBL1157063, “Gymnochromes E and F, cytotoxic phenanthroperylenequinones from a deep-water crinoid, Holopus rangii” (J Nat Prod, 2010).
